Rows were chosen to be rich in hits. Some 2.5% of all compounds tested hit in one or more screens of this group.
UCH37 DUB inh: human UCH37 deubiquitinating enzyme inhibition | actives 0.33% (n = 330,000) | purified proteasome/UCH37, Ub-AMC cleavage fluorescence | inhibition, % (no concentration beside the values);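 active means mean inhibition over replicate wells above about 20%, limit read from the data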;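 further: 0% = compound-free wells with enzyme and 100% = wells lacking proteasome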
Target sequence (Q9Y5K5 whole entry, looked up): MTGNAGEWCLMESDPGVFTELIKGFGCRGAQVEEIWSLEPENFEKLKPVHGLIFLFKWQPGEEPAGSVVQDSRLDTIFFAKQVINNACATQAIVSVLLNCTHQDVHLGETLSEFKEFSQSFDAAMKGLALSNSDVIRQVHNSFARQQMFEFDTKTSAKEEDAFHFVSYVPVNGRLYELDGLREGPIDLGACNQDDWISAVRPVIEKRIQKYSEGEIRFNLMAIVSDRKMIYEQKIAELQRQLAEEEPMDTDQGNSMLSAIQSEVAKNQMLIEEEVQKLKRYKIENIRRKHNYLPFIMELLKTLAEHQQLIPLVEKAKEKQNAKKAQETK
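system = Proteasome-associated human UCH37 deubiquitinase | amount = 0.15 nM proteasome as dispensed | medium = pH 7.4 Tris-HCl (50 mM) with ovalbumin, ATP-MgCl2, DTT | incubation = 30 min preincubation with enzyme, 25 min cleavage at room temperature | detection = AMC fluorescence 355/460 nm | read-out basis = percent inhibition | controls = no-proteasome and no-compound wells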
Rce1 inhib: yeast Ras-converting enzyme inhibition; yeast membranes, quenched prenylated peptide cleavage fluorescence; Q03530; actives 0.27% (n = 290,000); AID 2563; calls only;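 active means fall in fluorescence gain of 50% or more versus controls, with final raw signal at or below 3038400; inconclusive means same 50% fall but final raw signal above 3038400; inactive means fall in fluorescence gain under 50%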;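 further: plate controls were neutral control wells for no effect and wells lacking membranes for full effect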
Target sequence (Q03530 whole entry, looked up): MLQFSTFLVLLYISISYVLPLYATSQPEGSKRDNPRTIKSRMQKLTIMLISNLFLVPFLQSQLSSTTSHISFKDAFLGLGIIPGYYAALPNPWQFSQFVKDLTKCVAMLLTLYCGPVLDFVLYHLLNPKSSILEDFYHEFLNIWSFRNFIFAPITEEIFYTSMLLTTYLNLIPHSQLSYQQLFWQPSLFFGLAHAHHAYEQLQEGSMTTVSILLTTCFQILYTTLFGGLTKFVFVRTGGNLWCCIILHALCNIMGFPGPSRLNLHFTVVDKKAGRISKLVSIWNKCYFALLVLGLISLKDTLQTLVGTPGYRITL
MEKK3 PB1 HTS: modulators (inhibitors or enhancers) of MEK5 binding to human MEKK3 PB1 domain. bead-based flow cytometry, Alexa488-MEK5 binding to MEKK3; actives lie on both sides; 0 = blocked by unlabeled MEK5, 100 = vehicle. binding response (% of control), % at 10 µM. AID 1529. actives 1.4% (n = 290,000). Q99759;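 active means binding response more than 3 SD above or below the average of its plate-row segment, actives on both sides; inconclusive means wells at one plate position flagged as instrument error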;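 further: Alexa488 bead fluorescence after subtracting the streptavidin-only scavenger bead signal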
MEKK2 WT-MEK5: raises or lowers MEK5 binding to wildtype human MEKK2 PB1 domain; Q9Y2U5; actives 1.1% (n = 290,000); AID 1531; bead flow cytometry, Alexa488-MEK5 binding to MEKK2 WT; actives lie on both sides; binding response (% of control), % at 10 µM; in the data active means binding response below about 67% or above about 130%; inconclusive means no clear call, values can overlap the other calls; inactive means in between
T cell HTS: T cell immune modulation candidate; actives 0.068% (n = 330,000); AID 2052; response (vesicle binding), % at 7 µM; 2C CD8+ T cell-vesicle binding, flow cytometry; stronger effect = lower value;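 active means response, share of CD8 T cells binding vesicles, and their 90th percentile fluorescence all below set limits, cut at about 80% in these data, passing the limit was not always enough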;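 further: values below 100% mean blocked vesicle binding to the CD8+ T cells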
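Test system: purified 2C TCR transgenic mouse naive CD8+ T cells. Probe or stimulus: QL9-peptide-loaded Drosophila micro-vesicles bearing Ld, ICAM-1 and B7-1. Incubation: binding step 1.5 h, 37 °C, antibody labelling 20 min, ice. Measured by: flow cytometry of vesicle-bound cells.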
MEKK2mut PB1 HTS: signal of MEK5 binding to mutant human MEKK2 PB1 domain | bead flow cytometry, Alexa488-MEK5 binding to MEKK2 mutant | percent response, % at 10 µM | actives 0.35% (n = 290,000) | AID 1530; in the data active means percent response above about 24%, passing the limit was not always enough
MEKK2wt confirm: raises or lowers MEK5 binding to wildtype human MEKK2, retest | shares compounds with MEKK3 PB1 HTS | bead flow cytometry, Alexa488-MEK5 binding to MEKK2 WT; actives lie on both sides | binding response (% of control), % at 10 µM | actives 2.4% (n = 5,900) | AID 1892; in the data active means binding response below about 16% or above about 210%; inactive means in between
MEKK2mut-MEK5: signal of MEK5 binding to mutant human MEKK2, retest; bead flow cytometry, Alexa488-MEK5 binding to MEKK2 mutant; percent response, % at 10 µM; shares compounds with MEKK3 PB1 HTS; actives 2% (n = 5,900); AID 1893; in the data active means percent response mostly above about 71%, no sharp cut-off; inactive means mostly below about 38%;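 further: higher means compound restores mutant binding toward wildtype level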
MEKK3 confirm: MEKK3-MEK5 PB1 inhibition, single concentration confirmation | bead flow cytometry, Alexa488-MEK5 binding to MEKK3; stronger effect = lower value | actives 1.8% (n = 5,900) | binding response (% of control), % at 10 µM | shares compounds with MEKK3 PB1 HTS;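 active means binding response below 72% of control, or above a set upper limit, though filed actives all read lower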;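 further: 100% = DMSO only wells and 0% = binding blocked by excess unlabeled MEK5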
The depositor's hits bear a star; i = inactive; u = inconclusive; x = no result given; + = active, no number; [ ] = dose if it differs, or a comment.

SMILES	UCH37 DUB inh	Rce1 inhib	MEKK3 PB1 HTS	MEKK2 WT-MEK5	T cell HTS	MEKK2mut PB1 HTS	MEKK2wt confirm	MEKK2mut-MEK5	MEKK3 confirm
O=C(NC(N1CCOCC1)C(Cl)(Cl)Cl)c1ccccc1Cl (stereo not given)	6	i	84	55*[inhibitor]	384	-6	106	8	107
COc1ccc(C(=O)C2CCCN(Cc3cn[nH]c3-c3ccccc3)C2)cc1OC (stereo not given)	-1	x	103	92	386	-6	x	x	x
CCN1CCN(c2cc(-c3ccccc3)nc3cc(-c4cccc(F)c4)nn23)CC1	-149	i	122*	146*	695	49*	182	39	108
CC(=O)c1c(C)n([O-])c2cc(F)c(F)cc2[n+]1=O	8	i	71*[inhibitor]	-12*	190	-28	100	2	100
C(=NNc1ncnc2nc[nH]c12)c1cccs1	10	x	x	x	x	x	x	x	x
Cc1nc2ccc(-c3nc4ccc(N)cc4[nH]3)cc2[nH]1	i	i	25*[inhibitor]	x	211	x	104	12	98
CCCCC(=O)N(c1ccc(C)c(C)c1)C1C=CS(=O)(=O)C1 (stereo not given)	2	i	1.0*[inhibitor]	-7.0*[inhibitor]	432	-22	99	-5	101
Cc1cccc2c1-c1sc(C(=O)Nc3ccccc3N3CCN(C)CC3)cc1CO2	-22	i	103	162*	438	4	198	46	111
O=S(=O)(NC1c2cccc3cccc(c23)C1Sc1ncccn1)c1ccccc1 (stereo not given)	5	i	144*	100	815	0	97	-4	105
CCCCNC(=O)C(=O)NN=Cc1ccc(C(=O)OC)cc1	3	x	x	x	x	x	x	x	x
CC(CC(=O)Nc1ccccc1F)=NNC(=O)Cc1ccc(Cl)cc1	3	x	x	x	x	x	x	x	x
CCOc1cccc(C(=O)NC(=S)Nc2cccc(C)c2)c1	2	i	130*	105	167	0	100	0	100
CCc1nc(N2CCCC2C(=O)O)c2oc3ccccc3c2n1 (stereo not given)	6	i	57*[inhibitor]	72	408	-19	100	4	100
O=C(CN1C(=O)NC2(CCCCC2)C1=O)N1CCN(S(=O)(=O)c2ccccc2)CC1	2	i	100	96	356	0	x	x	x
O=C(Nc1ccncc1)Nc1cccc(C(F)(F)F)c1	2	i	100	101	72	-3	x	x	x
CCN(CC)CCNc1ncnc2c1sc1nc(N3CCOCC3)c3c(c12)CC(C)(C)SC3	-9	x	101	130	227	17	x	x	x
COc1ccc(C(=O)C2CCCN(C(=O)c3cc(C)nc(C)n3)C2)cc1OC (stereo not given)	1	i	129*	112	322	1	100	1	102
Brc1cc2c(cc1C1Nc3ccccc3C3C=CCC31)OCO2 (stereo not given)	3	i	67*[inhibitor]	98	201	-2	98	-2	103
COc1ccc(C(C)=NOCC(=O)Nc2nc3ccccc3s2)cc1OC	4	x	x	x	x	x	x	x	x
CCOc1ccccc1NC(=O)NC1CCN(CC(=O)Nc2ccc3c(c2)OCCO3)CC1	2	x	75*[inhibitor]	82	227	-7	101	4	103
COc1cc(C)ccc1OCCOCCOc1cc(C)c(C)cc1Br	7	i	134*	106	249	0	104	10	103
Cc1[nH]nc(SCC(=O)NCc2ccc(F)cc2)c1[N+](=O)[O-]	4	i	131*	103	130	-1	104	2	101
C=CCc1cccc(/C=N/NC(=O)CCCNc2ccc(C)cc2)c1O	x	i	109	248*	260	89*	104	2	103
CCOC(=O)NN1C(=O)c2ccccc2NC1c1ccc(N(C)C)cc1 (stereo not given)	-33	i	144*	109	232	1	103	10	107
COCCn1c(SCC(=O)Nc2ccccc2)nc2c(oc3ccccc32)c1=O	0	i	4.0*[inhibitor]	7.0*[inhibitor]	286	-46	107	-3	106
SMILES	UCH37 DUB inh	Rce1 inhib	MEKK3 PB1 HTS	MEKK2 WT-MEK5	T cell HTS	MEKK2mut PB1 HTS	MEKK2wt confirm	MEKK2mut-MEK5	MEKK3 confirm
Cc1ccc(C=Nn2c(C)cc(C)c(C#N)c2=O)o1	11	x	x	x	x	x	x	x	x
CCN(CC)CCNC(=O)c1ccc(NC(=O)Cc2ccccc2F)cc1	0	i	91	95	292	-3	x	x	x
COc1ccc(/C=C2\N=C(C)N(c3ccc4ccccc4c3)C2=O)cc1OC	1	x	208*	102	130	2	96	-4	101
COc1ccccc1NC(=O)CSc1nc(N)c(C#N)cc1C#N	-1	i	130*	109	300	0	104	14	105
CC(=NNC(=O)CN1CCN(S(=O)(=O)c2ccc(C)cc2)CC1)c1cccnc1	1	x	x	x	x	x	x	x	x
Cc1ccc(C2OC(=O)c3ccccc32)cc1 (stereo not given)	6	i	100	99	141	1	x	x	x
O=C(OCCNc1nc(-c2ccccc2)nc2ccccc12)c1ccncc1	2	i	146*	133	184	7	93	-9	88
CCc1ccc2c(CN3CCN(S(=O)(=O)c4cccs4)CC3)cc(=O)oc2c1	0	i	135*	100	157	1	92	-8	98
O=C(NCc1ccco1)c1ccc(Cn2c(=O)c3ccccc3n(Cc3cccc(F)c3)c2=O)cc1	4	i	105	89	381	1	x	x	x
CCN(CC)c1nc(OCCNC(=O)Nc2ccccc2)nc(N(CC)CC)n1	4	i	111	118	383	24*	95	-9	96
CCC(=O)Nc1ccc(Cl)c(NC(=S)NC(=O)COc2ccc(Cl)cc2)c1	1	i	74*[inhibitor]	97	226	-1	103	3	103
c1ccc(-n2ncc3c(NCCN4CCCCC4)ncnc32)cc1	1	i	104	113	240	25*	122	11	104
C=CCOc1ccc(-c2n[nH]c(=S)o2)cc1	-2	+	131*	112	316	0	94	-2	98
Cc1cc(NN=Cc2c(O)ccc3ccccc23)nc(-c2ccccc2O)n1	1	x	x	x	x	x	x	x	x
COC(=O)/C(=C/c1ccc2c(c1)c1ccccc1n2C)NC(=O)c1ccccc1	-35	i	73*[inhibitor]	99	141	-1	105	-1	105
